Where a name gives a salt, the structure may show the parent alone.
Legend:
HL-60 = assay: Growth inhibition of human HL60 cells measured after 3 days by trypan blue assay; format: functional; conditions: HL-60, 72 h
Summary of the method: (§1)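 Human leukemia cells exposed to compound for 3 days. Growth assessed by trypan blue method with total cell counts, and inhibition calculated relative to untreated control cells. GI50 taken as the concentration giving 50% growth inhibition. Doxorubicin hydrochloride and gambogic acid included as positive controls.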

K562 = assay: Growth inhibition of human K562 cells measured after 3 days by trypan blue assay; format: functional; conditions: K562, 72 h; summary of the method: as §1

Row | Compound | GI50 (HL-60) | GI50 (K562)
1 | CC(C)=CCC[C@]1(C)C=Cc2c(O)c3c(c(CC=C(C)C)c2O1)O[C@]12C(=C[C@@H]4C[C@H]1C(C)(C)O[C@@]2(C/C=C(/C)C(=O)O)C4=O)C3=O [GAMBOGIC ACID] | 300 nM | 600 nM
2 | CC(C)=CC[C@@]12OC(C)(C)[C@H]3C[C@H](C=C4C(=O)c5c(O)cc6c(c5O[C@]431)C(C)(C)[C@@H](C)O6)C2=O | 1200 nM | 2100 nM
3 | CC(C)=CC[C@@]12OC(C)(C)C3C[C@H](C=C4C(=O)c5c(O)cc6c(c5O[C@]431)C(C)(C)[C@H](C)O6)C2=O | 1900 nM | 3600 nM
4 | C=CC(C)(C)c1c(O)cc(O)c2c1O[C@]13[C@H](C2=O)[C@@H](OCC)[C@@H]2C[C@H]1C(C)(C)OC3(CC=C(C)C)C2=O | 4500 nM | 2100 nM
5 | CC(C)=CCC12OC(C)(C)C3CC4(Oc5c(c(O)cc6c5C(C)(C)[C@H](C)O6)C(=O)C4=CC31)C2=O (some centres undefined) | 900 nM | 1600 nM
6 | CC(C)=CCC12OC(C)(C)C3CC4(Oc5c(c(O)cc6c5C(C)(C)[C@@H](C)O6)C(=O)C4=CC31)C2=O (some centres undefined) | 700 nM | 1700 nM
7 | COc1cccc2c1C(=O)c1c(O)c3c(c(O)c1C2=O)C[C@@](O)(C(=O)CO)C[C@@H]3O[C@H]1C[C@H](N)[C@H](O)[C@H](C)O1 [DOXORUBICIN HYDROCHLORIDE] | 20 nM | 20 nM

Continued, values first:

Row | GI50 (HL-60) | GI50 (K562) | Compound
8 | 400 nM | 1000 nM | C=CC(C)(C)c1c(O)cc(O)c2c1OC13C(=CC4CC1C(C)(C)OC3(CC=C(C)C)C4=O)C2=O (centres undefined)
9 | 3400 nM | 1600 nM | C=CC(C)(C)c1c(O)cc(OC)c2c1OC13C(C2=O)[C@@H](OC)[C@@H]2C[C@H]1C(C)(C)O[C@@]3(CC=C(C)C)C2=O (some centres undefined)
10 | 200 nM | 800 nM | C=CC(C)(C)c1c(OC)cc(O)c2c1OC13C(=CC4CC1C(C)(C)OC3(CC=C(C)C)C4=O)C2=O (centres undefined)
11 | 1100 nM | 2100 nM | CC(C)=CC[C@@]12OC(C)(C)[C@H]3C[C@H](C=C4C(=O)c5c(O)cc6c(c5O[C@]431)C(C)(C)[C@H](CO)O6)C2=O
12 | 1100 nM | 2100 nM | CC(C)=CC[C@@]12OC(C)(C)[C@H]3C[C@H](C=C4C(=O)c5c(O)cc6c(c5O[C@]431)C(C)(C)[C@@H](CO)O6)C2=O
13 | 1000 nM | 1500 nM | C=CC(C)(C)c1c(OC)cc(O)c2c1OC13CC4C(C=C1C2=O)C(CC=C(C)C)(OC4(C)C)C3=O (centres undefined)
14 | 6500 nM | 3500 nM | C=CC(C)(C)c1c(O)cc(O)c2c1O[C@]13CC4[C@H]([C@@H](OC)C1C2=O)[C@@](CC=C(C)C)(OC4(C)C)C3=O (some centres undefined)
15 | 7300 nM | 3400 nM | C=CC(C)(C)c1c(O)cc(O)c2c1O[C@]13C(C2=O)[C@@H](OC)[C@@H]2C[C@H]1C(C)(C)O[C@@]3(CC=C(C)C)C2=O (some centres undefined)
16 | 800 nM | 1300 nM | C=CC(C)(C)c1c(O)cc(O)c2c1OC13CC4C(C=C1C2=O)C(CC=C(C)C)(OC4(C)C)C3=O (centres undefined)
17 | 8800 nM | 3800 nM | C=CC(C)(C)c1c(O)cc(O)c2c1O[C@]13[C@H](C2=O)[C@@H](OC)[C@@H]2C[C@H]1C(C)(C)O[C@@]3(/C=C/C(C)(C)O)C2=O

— ChEMBL document CHEMBL4251713, “Bioassay- and Chemistry-Guided Isolation of Scalemic Caged Prenylxanthones from the Leaves of Garcinia bracteata” (2018)
